Experimental data: ChEMBL document CHEMBL5724801, “EUbOPEN Chemogenomics Library - Multiplex” (2024)
“And” between values parts separate entries of the source, which are not always exact repeats. Identical values can stand only once.

Test system: U2OS
Assay: Multiplex assay against U2OS
Assay type: toxicity, cell-based
Details: human
Procedure, shortened: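 At seeding, live cells were stained with Hoechst33342, BioTracker Green Microtubule Cytoskeleton Dye, MitoTracker Red and Annexin V Alexa Fluor 680. After compound addition they were imaged on a CQ1 microscope at 37°C and 5% CO2, and CellPathfinder machine-learning gating sorted them into Hoechst high-intensity objects or normal cells, with normal cells further split into healthy, pyknosed or fragmented nuclei and pyknosed cells into mitotic or apoptotic. Tubulin, mitochondrial-mass and membrane-permeability phenotypes are given as per cents of cells with healthy nuclei.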

[1] = 12 h, 1 µM, compound concentration 1 uM
[2] = 12 h, 10 µM, compound concentration 10 uM
[3] = 24 h, 1 µM, compound concentration 1 uM
[4] = 24 h, 10 µM, compound concentration 10 uM
[5] = 48 h, 1 µM, compound concentration 1 uM
[6] = 48 h, 10 µM, compound concentration 10 uM

SMILES: COc1cc(/C=C(\C#N)C(=O)Nc2nnc(C(F)(F)F)s2)ccc1OCc1ccc(C(F)(F)F)cc1C(F)(F)F
- Population Apoptotic (%) [1]: 22.22% and 38.1%
- Population Fragmented Nuclei (%) [1]: 1.99% and 4.9%
- Population Healthy Nuclei (%) [1]: 89.05% and 80.42%
- Population Hoechst High Intensity Objects (%) [1]: 0%
- Population Membrane Permeable-Phenotype (%) [1]: 0.84% and 2.61%
- Population Mitochondria Different-Phenotype (%) [1]: 0.28% and 6.09%
- Population Mitotic Cells (%) [1]: 77.78% and 61.9%
- Population Normal (%) [1]: 100%
- Population Pyknosed Nuclei (%) [1]: 8.96% and 14.69%
- Population Tubulin-Different-Phenotype (%) [1]: 0.56% and 0%
- Total Cell Count [1]: 402 and 143
- Population Apoptotic (%) [2]: 36.59% and 47.06%
- Population Fragmented Nuclei (%) [2]: 1.77% and 5.29%
- Population Healthy Nuclei (%) [2]: 87.88% and 85.71%
- Population Hoechst High Intensity Objects (%) [2]: 0%
- Population Membrane Permeable-Phenotype (%) [2]: 0.57% and 6.17%
- Population Mitochondria Different-Phenotype (%) [2]: 0.29% and 3.09%
- Population Mitotic Cells (%) [2]: 63.41% and 52.94%
- Population Normal (%) [2]: 100%
- Population Pyknosed Nuclei (%) [2]: 10.35% and 8.99%
- Population Tubulin-Different-Phenotype (%) [2]: 1.72% and 0%
- Total Cell Count [2]: 396 and 189
- Population Apoptotic (%) [3]: 43.86% and 43.48%
- Population Fragmented Nuclei (%) [3]: 1.6% and 6.28%
- Population Healthy Nuclei (%) [3]: 88.24% and 81.68%
- Population Hoechst High Intensity Objects (%) [3]: 0%
- Population Membrane Permeable-Phenotype (%) [3]: 0.81% and 3.85%
- Population Mitochondria Different-Phenotype (%) [3]: 0% and 5.13%
- Population Mitotic Cells (%) [3]: 56.14% and 56.52%
- Population Normal (%) [3]: 100%
- Population Pyknosed Nuclei (%) [3]: 10.16% and 12.04%
- Population Tubulin-Different-Phenotype (%) [3]: 0.81% and 0.64%
- Total Cell Count [3]: 561 and 191
- Population Apoptotic (%) [4]: 52.08% and 57.69%
- Population Fragmented Nuclei (%) [4]: 0.74% and 3.08%
- Population Healthy Nuclei (%) [4]: 90.41% and 85.46%
- Population Hoechst High Intensity Objects (%) [4]: 0%
- Population Membrane Permeable-Phenotype (%) [4]: 1.43% and 7.22%
- Population Mitochondria Different-Phenotype (%) [4]: 0% and 1.03%
- Population Mitotic Cells (%) [4]: 47.92% and 42.31%
- Population Normal (%) [4]: 100%
- Population Pyknosed Nuclei (%) [4]: 8.86% and 11.45%
- Population Tubulin-Different-Phenotype (%) [4]: 1.43% and 0.52%
- Total Cell Count [4]: 542 and 227
- Population Apoptotic (%) [5]: 46.05% and 40.48%
- Population Fragmented Nuclei (%) [5]: 3.37% and 3.16%
- Population Healthy Nuclei (%) [5]: 89.31% and 83.54%
- Population Hoechst High Intensity Objects (%) [5]: 0%
- Population Membrane Permeable-Phenotype (%) [5]: 1.29% and 1.14%
- Population Mitochondria Different-Phenotype (%) [5]: 0.11% and 2.65%
- Population Mitotic Cells (%) [5]: 53.95% and 59.52%
- Population Normal (%) [5]: 100%
- Population Pyknosed Nuclei (%) [5]: 7.32% and 13.29%
- Population Tubulin-Different-Phenotype (%) [5]: 0.32% and 0%
- Population Apoptotic (%) [6]: 40% and 47.5%
- Population Fragmented Nuclei (%) [6]: 2.52% and 1.99%
- Population Healthy Nuclei (%) [6]: 89.1% and 88.09%
- Population Hoechst High Intensity Objects (%) [6]: 0%
- Population Membrane Permeable-Phenotype (%) [6]: 0.47% and 3.66%
- Population Mitochondria Different-Phenotype (%) [6]: 0% and 0.85%
- Population Mitotic Cells (%) [6]: 60% and 52.5%
- Population Normal (%) [6]: 100%
- Population Pyknosed Nuclei (%) [6]: 8.39% and 9.93%
- Population Tubulin-Different-Phenotype (%) [6]: 0.82% and 1.13%
- Total Cell Count [6]: 954 and 403
